According to ChEMBL document CHEMBL1687719, “Absence of CD4+ T lymphocytes, CD8+ T lymphocytes, or B lymphocytes has different effects on the efficacy of posaconazole and benznidazole in treatment of experimental acute Trypanosoma cruzi infection” (2009):
Active and inactive are the calls of the source. The calls are words filed in the database; no cut-off is given here.

Assays:
[1] = tested on: Trypanosoma cruzi; assay: Antitrypanosomal activity against Trypanosoma cruzi Y infected in CD4+ T-lymphocyte knockout C57BL/6 mouse assessed as reactivation of parasite in mouse at 20 mg/kg/day, po administered twice daily for 20 consecutive days measured 60 days post infection; format: functional, organism-based
Procedure, shortened: (§1)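 Ip infection was 5,000 Y-strain blood trypomastigotes. From 4 dpi mice got 20 mg/kg/day orally in two daily doses (2% methylcellulose/0.5% Tween 80) for 20 days. Fresh tail blood was examined microscopically, daily from 4–16 dpi and every other day to 60 dpi. Reactivation was scored as return of patent parasitemia after treatment. Parasitemia curves were compared by Mann-Whitney.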

[2] = tested on: Trypanosoma cruzi; assay: Antitrypanosomal activity against Trypanosoma cruzi Y infected in B-lymphocyte knockout C57BL/6 mouse assessed as number of mouse with reactivation of infection at 20 mg/kg/day, […] for 20 consecutive days measured 22 days post infection; format: functional, organism-based
[3] = tested on: Trypanosoma cruzi; assay: Antitrypanosomal activity against Trypanosoma cruzi Y infected in CD8+ T-lymphocyte knockout C57BL/6 mouse assessed as occurrence of low level of circulating parasites at 20 mg/kg/day, po administered twice daily for 20 consecutive days measured 25 days post infection; format: functional, organism-based; procedure, shortened: as §1
[4] = tested on: Trypanosoma cruzi; assay: Antitrypanosomal activity against Trypanosoma cruzi Y infected in CD8+ T-lymphocyte knockout C57BL/6 mouse assessed as cure rate in mouse at 20 mg/kg/day, po administered twice daily for 20 consecutive days measured 60 days post infection; format: functional
Procedure, shortened: (§2)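 Wild-type or knockout mice got 5,000 Y-strain blood trypomastigotes ip. Oral dosing ran from 4 dpi for 20 days: 20 mg/kg/day in two doses, in 2% methylcellulose plus 0.5% Tween 80. Cure meant no parasitemia on fresh tail blood up to 60 dpi and a negative hemoculture: 0.5 ml orbital blood in LIT medium, 28°C, 30–60 days, checked by microscopy. Rates compared by chi-square/Bonferroni.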

[5] = tested on: Trypanosoma cruzi; assay: Antitrypanosomal activity against Trypanosoma cruzi Y infected in CD4+ T-lymphocyte knockout C57BL/6 mouse assessed as reactivation of parasite in mouse at 100 mg/kg/day, po administered once daily for 20 consecutive days measured 60 days post infection; format: functional, organism-based
Procedure, shortened: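 Ip infection was 5,000 Y-strain blood trypomastigotes. Oral dosing at 100 mg/kg/day, once daily in gum arabic water, ran from 4 dpi for 20 days. Parasitemia was read by microscopy of fresh tail blood, daily from 4–16 dpi, then every other day to 60 dpi. Reactivation was scored as patent parasitemia returning after treatment ended.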

[6] = tested on: Trypanosoma cruzi; assay: Antitrypanosomal activity against Trypanosoma cruzi Y infected in CD4+ T-lymphocyte knockout C57BL/6 mouse assessed as mean survival time at 20 mg/kg/day, po administered twice daily for 20 consecutive days measured 60 days post infection; format: functional
Procedure, shortened: (§3)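 Mice were infected ip with 5,000 Y-strain blood trypomastigotes. Oral treatment began at 4 dpi at 20 mg/kg/day, split into two daily doses, suspended in 2% methylcellulose with 0.5% Tween 80, for 20 days. Survival was recorded to 60 dpi, giving rate and mean survival time. Untreated and vehicle-treated infected controls were included. Chi-square/Bonferroni comparison.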

[7] = tested on: Trypanosoma cruzi; assay: Antitrypanosomal activity against Trypanosoma cruzi Y infected in CD8+ T-lymphocyte knockout C57BL/6 mouse assessed as occurrence of subpatent level of parasitemia at 20 mg/kg/day, po administered twice daily for 20 consecutive days measured 60 days post infection; format: functional, organism-based; procedure, shortened: as §1
[8] = tested on: Trypanosoma cruzi; assay: Antitrypanosomal activity against Trypanosoma cruzi Y infected in CD4+ T-lymphocyte knockout C57BL/6 mouse assessed as cure rate in mouse at 20 mg/kg/day, po administered twice daily for 20 consecutive days measured 60 days post infection; format: functional; procedure, shortened: as §2
[9] = tested on: Trypanosoma cruzi; assay: Antitrypanosomal activity against Trypanosoma cruzi Y infected in B-lymphocyte knockout C57BL/6 mouse assessed as cure rate in mouse at 20 mg/kg/day, po administered twice daily for 20 consecutive days measured 60 days post infection; format: functional; procedure, shortened: as §2
[10] = tested on: Trypanosoma cruzi; assay: Antitrypanosomal activity against Trypanosoma cruzi Y infected in B-lymphocyte knockout C57BL/6 mouse assessed as mean survival time at 20 mg/kg/day, po administered twice daily for 20 consecutive days measured 60 days post infection; format: functional; procedure, shortened: as §3
[11] = tested on: Trypanosoma cruzi; assay: Antitrypanosomal activity against Trypanosoma cruzi Y infected in B-lymphocyte knockout C57BL/6 mouse assessed as increase in survival of mouse at 20 mg/kg/day, po administered twice daily for 20 consecutive days measured 60 days post infection; format: functional; conditions: 1440 h; procedure, shortened: as §3
[12] = tested on: Trypanosoma cruzi; assay: Antitrypanosomal activity against Trypanosoma cruzi Y infected in CD8+ T-lymphocyte knockout C57BL/6 mouse assessed as number of mouse with reactivated parasite at 20 mg/kg/day, po administered twice daily for 20 consecutive days measured 60 days post infection; format: functional; procedure, shortened: as §1
[13] = tested on: Trypanosoma cruzi; assay: Antitrypanosomal activity against Trypanosoma cruzi Y infected in CD4+ T-lymphocyte knockout C57BL/6 mouse assessed as reactivation of parasite in mouse at 20 mg/kg/day, po administered twice daily for 20 consecutive days measured 7 days post infection; format: functional, organism-based; procedure, shortened: as §1
[14] = tested on: Trypanosoma cruzi; assay: Antitrypanosomal activity against Trypanosoma cruzi Y infected in CD8+ T-lymphocyte knockout C57BL/6 mouse assessed as mean survival time at 20 mg/kg/day, po administered twice daily for 20 consecutive days measured 60 days post infection; format: functional; procedure, shortened: as §3
[15] = tested on: Trypanosoma cruzi; assay: Antitrypanosomal activity against Trypanosoma cruzi Y infected in C57BL/6 mouse assessed as cure rate in mouse at 20 mg/kg/day, po administered twice daily for 20 consecutive days measured 60 days post infection; format: functional; procedure, shortened: as §2
[16] = tested on: Trypanosoma cruzi; assay: Antitrypanosomal activity against Trypanosoma cruzi Y infected in CD8+ T-lymphocyte knockout C57BL/6 mouse assessed as increase in survival of mouse at 20 mg/kg/day, po administered twice daily for 20 consecutive days measured 60 days post infection; format: functional; conditions: 1440 h; procedure, shortened: as §3
[17] = tested on: Trypanosoma cruzi; assay: Antitrypanosomal activity against Trypanosoma cruzi Y infected in C57BL/6 mouse assessed as increase in survival of mouse at 20 mg/kg/day, po administered twice daily for 20 consecutive days measured 60 days post infection; format: functional; conditions: 1440 h; procedure, shortened: as §3
[18] = tested on: Trypanosoma cruzi; assay: Antitrypanosomal activity against Trypanosoma cruzi Y infected in C57BL/6 mouse assessed as mean survival time at 20 mg/kg/day, po administered twice daily for 20 consecutive days measured 60 days post infection; format: functional; procedure, shortened: as §3
[19] = tested on: Trypanosoma cruzi; assay: Antitrypanosomal activity against Trypanosoma cruzi Y infected in CD4+ T-lymphocyte knockout C57BL/6 mouse assessed as increase in survival of mouse at 20 mg/kg/day, po administered twice daily for 20 consecutive days measured 60 days post infection; format: functional; conditions: 1440 h; procedure, shortened: as §3

`CC[C@@H]([C@H](C)O)n1ncn(-c2ccc(N3CCN(c4ccc(OC[C@@H]5CO[C@@](Cn6cncn6)(c6ccc(F)cc6F)C5)cc4)CC3)cc2)c1=O` [POSACONAZOLE] was tested, and the Activity [1] was “inactive”, the Activity [2] was “Active” and the Activity [3] was “Active”. The Activity [4] was 31%, the Activity [5] was “inactive” and the MST [6] was 50.5 days. The Activity [7] was “Active”, the Activity [8] was 0% and the Activity [9] was 71%. It also gave an MST [10] greater than 60 days, a survival at 20 mg/kg/day [11] of 100% and an Activity [12] of 13%. The Activity [13] was “inactive”, the MST [14] was 59.6 days and the Activity [15] was 89%. It also gave a survival at 20 mg/kg/day [16] of 81%, a survival at 20 mg/kg/day [17] of 100% and an MST [18] greater than 60 days. For the same compound, the survival at 20 mg/kg/day [19] was 6%.
